Laboratory results: ChEMBL document CHEMBL1154674, “Synthesis and evaluation of three 18F-labeled aminophenylbenzothiazoles as amyloid imaging agents” (J Med Chem, 2009)
One block for each compound: values may come before it.

Experiments:
Type in all cases: ADME, organism-based, Macaca mulatta
[1] = Drug level in normal rhesus monkey pons assessed as standard uptake value at 96.3 MBq, iv after 12 mins by microPET; conditions: in vivo, 0.2 h
[2] = Drug level in normal rhesus monkey frontal cortex assessed as standard uptake value at 96.3 MBq, iv after 17.5 mins by microPET; conditions: in vivo
[3] = Drug level in normal rhesus monkey pons assessed as standard uptake value at 96.3 MBq, iv after 57.5 mins by microPET; conditions: in vivo
[4] = Drug level in normal rhesus monkey white matter assessed as standard uptake value at 96.3 MBq, iv after 165 mins by microPET; conditions: in vivo, 2.75 h
[5] = Drug level in normal rhesus monkey thalamus assessed as standard uptake value at 96.3 MBq, iv after 17.5 mins by microPET; conditions: in vivo
[6] = Drug level in normal rhesus monkey thalamus assessed as standard uptake value at 96.3 MBq, iv after 165 mins by microPET; conditions: in vivo, 2.75 h
[7] = Drug level in normal rhesus monkey white matter assessed as standard uptake value at 96.3 MBq, iv after 47.5 mins by microPET; conditions: in vivo
[8] = Drug level in normal rhesus monkey thalamus assessed as standard uptake value at 96.3 MBq, iv after 3.5 mins by microPET; conditions: in vivo
[9] = Drug level in normal rhesus monkey parietal cortex assessed as standard uptake value at 96.3 MBq, iv after 1.5 mins by microPET; conditions: in vivo, 0.025 h
[10] = Drug level in normal rhesus monkey parietal cortex assessed as standard uptake value at 109.4 MBq, iv after 6.5 mins by microPET; conditions: in vivo
[11] = Drug level in normal rhesus monkey pons assessed as standard uptake value at 109.4 MBq, iv after 105 mins by microPET; conditions: in vivo, 1.75 h
[12] = Drug level in normal rhesus monkey pons assessed as standard uptake value at 109.4 MBq, iv after 27.5 mins by microPET; conditions: in vivo
[13] = Drug level in normal rhesus monkey pons assessed as standard uptake value at 109.4 MBq, iv after 0.875 mins by microPET; conditions: in vivo, 52 s
[14] = Drug level in normal rhesus monkey thalamus assessed as standard uptake value at 109.4 MBq, iv after 129 mins by microPET; conditions: in vivo, 2.15 h
[15] = Drug level in normal rhesus monkey parietal cortex assessed as standard uptake value at 109.4 MBq, iv after 117 mins by microPET; conditions: in vivo, 1.95 h
[16] = Drug level in normal rhesus monkey thalamus assessed as standard uptake value at 109.4 MBq, iv after 0.375 mins by microPET; conditions: in vivo, 22 s
[17] = Drug level in normal rhesus monkey parietal cortex assessed as standard uptake value at 109.4 MBq, iv after 0.625 mins by microPET; conditions: in vivo, 38 s
[18] = Drug level in normal rhesus monkey pons assessed as standard uptake value at 81.2 MBq, iv after 17.5 mins by microPET; conditions: in vivo
[19] = Drug level in normal rhesus monkey parietal cortex assessed as standard uptake value at 81.2 MBq, iv after 14 mins by microPET; conditions: in vivo
[20] = Drug level in normal rhesus monkey white matter assessed as standard uptake value at 81.2 MBq, iv after 8 mins by microPET; conditions: in vivo
[21] = Drug level in normal rhesus monkey frontal cortex assessed as standard uptake value at 81.2 MBq, iv after 3.5 mins by microPET; conditions: in vivo
[22] = Drug level in normal rhesus monkey frontal cortex assessed as standard uptake value at 81.2 MBq, iv after 12 mins by microPET; conditions: in vivo, 0.2 h
Procedure, shortened: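 Single normal rhesus monkey; each tracer given iv via the vena saphena, with 1 day between tracer injections. Dynamic μPET ran 180 min (5×60 s, 5×120 s, 9×300 s, 12×600 s). Images were reconstructed by filtered back projection with a RAMP filter. Regional time-activity curves were expressed as SUV.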

[23] = Drug level in normal rhesus monkey pons assessed as standard uptake value at 81.2 MBq, iv after 175 mins by microPET; conditions: in vivo
[24] = Drug level in normal rhesus monkey frontal cortex assessed as standard uptake value at 81.2 MBq, iv after 65 mins by microPET; conditions: in vivo
[25] = Drug level in normal rhesus monkey white matter assessed as standard uptake value at 81.2 MBq, iv after 42.5 mins by microPET; conditions: in vivo
[26] = Drug level in normal rhesus monkey parietal cortex assessed as standard uptake value at 81.2 MBq, iv after 3.5 mins by microPET; conditions: in vivo
[27] = Drug level in normal rhesus monkey parietal cortex assessed as standard uptake value at 152.9 MBq, iv after 32.5 mins by microPET; conditions: in vivo
[28] = Drug level in normal rhesus monkey thalamus assessed as standard uptake value at 152.9 MBq, iv after 32.5 mins by microPET; conditions: in vivo
[29] = Drug level in normal rhesus monkey pons assessed as standard uptake value at 152.9 MBq, iv after 14 mins by microPET; conditions: in vivo
[30] = Drug level in normal rhesus monkey white matter assessed as standard uptake value at 152.9 MBq, iv after 85 mins by microPET; conditions: in vivo
[31] = Drug level in normal rhesus monkey cerebellum assessed as standard uptake value at 152.9 MBq, iv after 3.5 mins by microPET; conditions: in vivo
Procedure, shortened: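 One normal rhesus monkey received each tracer via the vena saphena, with 1 day between injections. Dynamic μPET ran 180 min for 18F tracers (5×60 s, 5×120 s, 9×300 s, 12×600 s) and 90 min for the 11C tracer (5×60 s, 5×120 s, 9×300 s, 3×600 s). Filtered back-projection reconstruction (RAMP filter) was used. Time-activity curves were drawn to give regional SUV.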

[32] = Drug level in normal rhesus monkey white matter assessed as standard uptake value at 152.9 MBq, iv after 75 mins by microPET; conditions: in vivo, 1.25 h
[33] = Drug level in normal rhesus monkey white matter assessed as standard uptake value at 152.9 MBq, iv after 42.5 mins by microPET; conditions: in vivo
[34] = Drug level in normal rhesus monkey frontal cortex assessed as standard uptake value at 152.9 MBq, iv after 14 mins by microPET; conditions: in vivo
Procedure, shortened: (§1)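 Single normal rhesus monkey; tracer given iv via the vena saphena, 1 day apart from the other tracer injections. Dynamic μPET ran 90 min (5×60 s, 5×120 s, 9×300 s, 3×600 s). Images were reconstructed by filtered back projection with a RAMP filter. Regional time-activity curves were expressed as SUV.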

[35] = Drug level in normal rhesus monkey thalamus assessed as standard uptake value at 152.9 MBq, iv after 42.5 mins by microPET; conditions: in vivo
[36] = Drug level in normal rhesus monkey parietal cortex assessed as standard uptake value at 152.9 MBq, iv after 4.5 mins by microPET; conditions: in vivo, 0.075 h
[37] = Drug level in normal rhesus monkey parietal cortex assessed as standard uptake value at 152.9 MBq, iv after 52.5 mins by microPET; conditions: in vivo, 0.875 h
[38] = Drug level in normal rhesus monkey frontal cortex assessed as standard uptake value at 152.9 MBq, iv after 10 mins by microPET; conditions: in vivo; procedure, shortened: as §1

SUV [1]: 1.55
SUV [2]: 2.22
SUV [3]: 1.95
SUV [4]: 1.55
SUV [5]: 2.3
SUV [6]: 1.86
SUV [7]: 1.37
SUV [8]: 2
SUV [9]: 1.7
SMILES: CN(C)c1ccc2nc(-c3ccc([18F])cc3)sc2c1

SUV [10]: 5.31
SUV [11]: 4.79
SUV [12]: 4.78
SUV [13]: 1.85
SUV [14]: 4.43
SUV [15]: 3.51
SUV [16]: 0.41
SUV [17]: 1.52
SMILES: Nc1ccc2nc(-c3ccc([18F])cc3)sc2c1

SUV [18]: 5.124
SUV [19]: 4.798
SUV [20]: 3.412
SUV [21]: 5.355
SUV [22]: 5.988
SUV [23]: 5.471
SUV [24]: 5.125
SUV [25]: 3.757
SUV [26]: 4.897
SMILES: CNc1ccc2nc(-c3ccc([18F])cc3)sc2c1

SUV [27]: 1.081
SUV [28]: 1.517
SUV [29]: 2.04
SUV [30]: 0.878
SUV [31]: 2.17
SUV [32]: 0.828
SUV [33]: 1.04
SUV [34]: 1.904
SUV [35]: 1.223
SUV [36]: 1.925
SUV [37]: 0.799
SUV [38]: 2.163
SMILES: [11CH3]Nc1ccc(-c2nc3ccc(O)cc3s2)cc1 [PITTSBURGH COMPOUND B]
